The target in experiment [1] is T1, Translocator protein (Rattus norvegicus, UniProt P16257). The experiment in a line: Displacement of [3H]-PK11195 from peripheral benzodiazepine receptor of rat ovary. The class given is tissue-based, Female gonad. In a few lines:
(§1)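 Rat tissue (cerebral cortex, ovary) homogenised in 50 vol PBS pH 7.4 at 4 °C, spun at 40 000g for 30 min, washed, resuspended in 10 vol PBS. […] Filtration on polyethyleneimine-soaked GF/B filters, scintillation counting. […] Means of three experiments in duplicate; Ki reported.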

Experiment [2] has as its target Benzodiazepine receptors; peripheral & central (Rattus norvegicus) (UniProt O09028+P15431+P18506+P18508+P19969+P20236+P23574+P23576+P28471+P28473+P30191+P62813+P63079+P63138+Q91ZM7+Q9ES14+P16257). In words: Ratio of inhibition for peripheral benzodiazepine receptor of rat ovary and central benzodiazepine GABA-A receptor. On the set-up: scale not given here. As to conditions: Female gonad. The class given is tissue-based.

Experiment [3] has as its target T1, Translocator protein. In words: Inhibitory concentration against peripheral benzodiazepine receptor of rat ovary. Format: tissue-based, Female gonad. The method, boiled down:
as §1

The test system of experiment [4] is Rattus norvegicus. In words: Effect of the 25 mg/kg compound on 3-alpha,5alpha-THDOC concentration in rat cerebral cortex after 30 min of intraperitoneal administration. The class given is functional, organism-based. On the set-up: dose 25 mg/kg. In a few lines:
(§2)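 Male Sprague–Dawley rats, about 60 days old, given 25 mg/kg ip in saline with three drops Tween 80 per 5 mL, 0.3 mL/100 g; sampled 30 min later. Brain taken after focused microwave irradiation of the head, plasma after guillotine. Cortex and plasma extracted with ethyl acetate; steroids measured by radioimmunoassay. Results in ng/g tissue, at least eight rats per group, compared with vehicle-treated rats.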

The test system of experiment [5] is Rattus norvegicus. In words: Effect of the 25 mg/kg compound on 3-alpha,5alpha-THPROG concentration in rat cerebral cortex after 30 min of intraperitoneal administration. The class given is functional, organism-based. On the set-up: dose 25 mg/kg. In a few lines: as §2
Experiment [6] relates to Rattus norvegicus. In words: Effect of the 25 mg/kg compound on 3-alpha,5alpha-THDOC concentration in rat plasma after 30 min of intraperitoneal administration. Format: functional, organism-based. Also on record: dose 25 mg/kg. In a few lines:
as §2

Experiment [7] deals with T1, Translocator protein. The experiment in a line: Displacement of [3H]PK11195 from peripheral benzodiazepine receptor of rat cerebral cortex. The class given is tissue-based. The method, boiled down: as §1
Experiment [8] relates to Rattus norvegicus. In words: Effect of the 25 mg/kg compound on 3-alpha,5alpha-THPROG concentration in rat plasma after 30 min of intraperitoneal administration. Format: functional, organism-based. Also on record: dose 25 mg/kg. The method, boiled down: as §2
The target of experiment [9] is GABA-A receptor; anion channel. In words: Displacement of [3H]flunitrazepam from central benzodiazepine GABA-A receptor of rat cerebral cortex. Format: tissue-based. In a few lines:
(§3)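 Rat cerebral cortex homogenised in 50 vol ice-cold 50 mM Tris-HCl pH 7.4, spun twice at 20 000g for 10 min. Membranes (0.4–0.5 mg protein) incubated with [3H]flunitrazepam for 60 min at 0 °C. Rapid filtration on GF/B filters, scintillation counting. Nonspecific binding with 5 μM diazepam. Means of three experiments in duplicate; Ki reported.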

The subject of experiment [10] is Rattus norvegicus. In words: Effect of the 25 mg/kg compound on progesterone concentration in rat cerebral cortex after 30 min of intraperitoneal administration. On the set-up: dose 25 mg/kg. The class given is functional, organism-based. The method, boiled down:
as §2

In experiment [11] the target is GABA-A receptor; anion channel. The experiment in a line: Inhibitory concentration of central benzodiazepine GABA-A receptor of rat cerebral cortex. Format: tissue-based. The method, boiled down: as §3
In experiment [12] the test system is Rattus norvegicus. In words: Effect of the 25 mg/kg compound on progesterone concentration in rat plasma after 30 min of intraperitoneal administration. Format: functional, organism-based. On the set-up: dose 25 mg/kg. In a few lines:
as §2

Experiment [13] concerns the target T1, Translocator protein. In words: Inhibitory concentration against peripheral benzodiazepine receptor of rat cerebral cortex. Format: tissue-based. The method, boiled down:
as §1

T1 sequence (P16257 whole entry, looked up): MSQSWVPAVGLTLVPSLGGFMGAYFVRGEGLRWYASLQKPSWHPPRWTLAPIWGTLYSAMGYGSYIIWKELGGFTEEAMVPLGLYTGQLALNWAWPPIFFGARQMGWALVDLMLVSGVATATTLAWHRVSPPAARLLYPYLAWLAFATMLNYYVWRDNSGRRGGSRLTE

`CCCCN(CCCC)C(=O)Cc1c(-c2ccc(Cl)cc2)nc2c(Cl)cccn12`: the inhibitory constant (Ki) on Translocator protein [1] was determined as 17.2 nM; at Translocator protein [7], 4.64 nM; in [9] it was 6880 nM. Further, the Selectivity index in experiment [2] was found to be 7.65. Also, the values for the IC50 at Translocator protein [3] and on Translocator protein [13] were 22.6 nM and 7.87 nM, respectively. The Concentration in the experiment on Rattus norvegicus [4] turned out to be 2.9 ng/g; with Rattus norvegicus [5] it was 8.8 ng/g; in the experiment on Rattus norvegicus [6] it was 14.9 ng/mL; in the experiment on Rattus norvegicus [8], 23.4 ng/mL; with Rattus norvegicus [10] it was 10.3 ng/g; in the experiment with Rattus norvegicus [12], 26 ng/mL. Also, the negative logarithm of the IC50 (pIC50) in experiment [11] was 5.

As for `CCCCN(C(=O)Cc1c(-c2ccccc2)nc2c(Cl)cc(Cl)cn12)c1ccccc1`, the results for the inhibition constant (Ki) (on Translocator protein [1]; on Translocator protein [7]; in experiment [9]) were 3.5 nM, 6.78 nM and 6880 nM, respectively. Also, the Selectivity index in [2] was found to be 3.34. The figures for the IC50 against Translocator protein [3] and against Translocator protein [13] were 4.6 nM and 11.5 nM, respectively. Besides, the Concentration came out at 2.6 ng/g in the experiment with Rattus norvegicus [4]; 16.3 ng/g with Rattus norvegicus [5]; 8.9 ng/mL in the experiment on Rattus norvegicus [6]; 21.3 ng/mL with Rattus norvegicus [8]; 5.8 ng/g with Rattus norvegicus [10]; 17.3 ng/mL in the experiment on Rattus norvegicus [12]. Moreover, the pIC50 in experiment [11] is listed as 5.

As for `O=C(Cc1c(-c2ccc(Cl)cc2)nc2c(Cl)cc(Cl)cn12)N1CCCCC1`, the Ki on Translocator protein [1] came to 65.4 nM; on Translocator protein [7], 3.05 nM; in experiment [9] it was 7590 nM. Also, in experiment [2], the Selectivity index was found to be 2.04. The IC50 at Translocator protein [3] is 92 nM; at Translocator protein [13] it was 5 nM. Further, the Concentration was 2.9 ng/g in the experiment with Rattus norvegicus [4]; 7.3 ng/g in the experiment on Rattus norvegicus [5]; 9.6 ng/mL with Rattus norvegicus [6]; 19.4 ng/mL in the experiment with Rattus norvegicus [8]; 7.8 ng/g in the experiment on Rattus norvegicus [10]; 12.2 ng/mL in the experiment with Rattus norvegicus [12]. Further, the pIC50 in [11] amounted to 5.

As to `CCCCN(CCCC)C(=O)Cc1c(-c2ccc(Cl)cc2)nc2c(Cl)cc(Cl)cn12`, the Ki on Translocator protein [1] was determined as 13.2 nM; at Translocator protein [7] it was 2.68 nM; in experiment [9], 7750 nM. The Selectivity index in experiment [2] was 2.73. Also, the IC50 was 18.6 nM at Translocator protein [3] and 5.2 nM against Translocator protein [13]. Also, the Concentration came to 3.5 ng/g in the experiment on Rattus norvegicus [4]; 9.1 ng/g in the experiment with Rattus norvegicus [5]; 16.2 ng/mL in the experiment with Rattus norvegicus [6]; 27.5 ng/mL in the experiment on Rattus norvegicus [8]; 11.5 ng/g with Rattus norvegicus [10]; 19 ng/mL in the experiment with Rattus norvegicus [12]. Moreover, the negative logarithm of the IC50 (pIC50) in [11] was determined as 5.

`CCCCN(C)C(=O)Cc1c(-c2ccccc2)nc2c(Cl)cc(Cl)cn12`: the Ki at Translocator protein [1] was determined as 1.72 nM; at Translocator protein [7] it was 2.16 nM. For the same compound, in experiment [2], the Selectivity index was determined as 3.64. The half-maximal inhibitory concentration (IC50) was 2.3 nM on Translocator protein [3] and 3.5 nM against Translocator protein [13]. The Concentration is 4.1 ng/g with Rattus norvegicus [4]; 9.2 ng/g in the experiment on Rattus norvegicus [5]; 10.4 ng/mL with Rattus norvegicus [6]; 16.5 ng/mL with Rattus norvegicus [8]; 10.6 ng/g in the experiment on Rattus norvegicus [10]; 13.6 ng/mL in the experiment on Rattus norvegicus [12]. The pIC50 in [11] came to 5.

Consider `CCCCN(C)C(=O)Cc1c(-c2ccc(Cl)cc2)nc2c(Cl)cc(Cl)cn12`, for which the Ki is 2.46 nM on Translocator protein [1], 0.302 nM on Translocator protein [7] and 6880 nM in [9]. Besides, the Selectivity index in experiment [2] worked out at 3.48. For the same compound, the IC50 against Translocator protein [3] is 3.3 nM; on Translocator protein [13], 0.45 nM. In addition, the Concentration in the experiment with Rattus norvegicus [4] is 3.9 ng/g; in the experiment with Rattus norvegicus [5], 7.4 ng/g; in the experiment on Rattus norvegicus [6], 8.1 ng/mL; with Rattus norvegicus [8], 16.2 ng/mL; in the experiment on Rattus norvegicus [10] it was 8.9 ng/g; with Rattus norvegicus [12] it was 14.9 ng/mL. In [11], this compound gave a pIC50 of 5.

With `C=CCN(CC=C)C(=O)Cc1c(-c2ccc(Cl)cc2)nc2c(Cl)cc(Cl)cn12`, the figures for the Ki (at Translocator protein [1]; at Translocator protein [7]; in experiment [9]) were 4.06 nM, 4.77 nM and 7750 nM, respectively. Also, in experiment [2], the Selectivity index was found to be 3.25. For the same compound, the IC50 against Translocator protein [3] is 5.6 nM; at Translocator protein [13] it was 8.09 nM. Moreover, the Concentration was 3.2 ng/g with Rattus norvegicus [4]; 8.6 ng/g in the experiment with Rattus norvegicus [5]; 9 ng/mL with Rattus norvegicus [6]; 18.1 ng/mL in the experiment with Rattus norvegicus [8]; 11.5 ng/g in the experiment on Rattus norvegicus [10]; 12.2 ng/mL with Rattus norvegicus [12]. Moreover, in experiment [11], the pIC50 is recorded as 5.

For the compound `CN(C(=O)Cc1c(-c2ccc(Cl)cc2)nc2c(Cl)cc(Cl)cn12)c1ccccc1`, the Ki at Translocator protein [1] was found to be 1.27 nM; on Translocator protein [7], 0.203 nM; in experiment [9], 6880 nM. Further, the Selectivity index in experiment [2] was found to be 3.77. For the same compound, the IC50 on Translocator protein [3] was 1.7 nM; against Translocator protein [13], 0.33 nM. Besides, the Concentration in the experiment with Rattus norvegicus [4] was 2.8 ng/g; with Rattus norvegicus [5], 7.4 ng/g; in the experiment on Rattus norvegicus [6], 8.3 ng/mL; with Rattus norvegicus [8], 20.3 ng/mL; with Rattus norvegicus [10] it was 7.2 ng/g; with Rattus norvegicus [12] it was 13.9 ng/mL. Moreover, in [11], the negative logarithm of the IC50 (pIC50) amounted to 5.

`CCCCN(Cc1ccccc1)C(=O)Cc1c(-c2ccccc2)nc2c(Cl)cc(Cl)cn12`: the Ki on Translocator protein [1] was 64.7 nM; on Translocator protein [7] it was 14.1 nM; in [9], 7010 nM. The Selectivity index in [2] was determined as 2.05. Besides, the IC50 was 89.7 nM on Translocator protein [3] and 24.2 nM on Translocator protein [13]. This compound also yielded a pIC50 in experiment [11] of 5.

The record behind these values is ChEMBL document CHEMBL1139492, “Structure-activity relationships and effects on neuroactive steroid synthesis in a series of 2-phenylimidazo[1,2-a]pyridineacetamide peripheral benzodiazepine receptors ligands” (J Med Chem, 2005).
